This note sets out measurements from ChEMBL document CHEMBL1671647, “In vitro activity of LK-157, a novel tricyclic carbapenem as broad-spectrum {beta}-lactamase inhibitor” (Antimicrob Agents Chemother, 2009).

In general, IC50 refers to the concentration at which inhibition is half-maximal. Lower therefore signals inhibition by little substance. For orientation: MIC means the least concentration at which growth counts as inhibited. Lower therefore signals greater potency. In general, MIC50 refers to an inhibitory concentration at the 50% level, which refers to growth in some studies and to a panel of isolates in others. Read a low MIC50 as greater potency. The term MIC90 denotes the lowest concentration that inhibits either 90% of growth or 90% of the strains tested, depending on the study.

The structures appear in SMILES notation. ≈ marks a conversion by molar mass, not a printed value.

Experiment [1] is described as follows: Inhibition of Beta-lactamase TEM-1. The gist of the method:
(§1)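 Purified β-lactamase (final 0.25 μg/ml) was preincubated with inhibitor for 10 min at 37°C in […] phosphate, pH 7, with 10% DMSO final. Prewarmed nitrocefin was then added (final […] as printed). A490 was read every 30 s for 10 min at 37°C to give initial rates. IC50 was fitted by sigmoidal nonlinear regression, from at least two independent experiments, with 95% CI.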

Experiment [2] is described as follows: Inhibition of Enterobacter cloacae Beta-lactamase AmpC. The gist of the method:
as §1

A short description of experiment [3]: Inhibition of Klebsiella pneumoniae Beta-lactamase SHV-1. In a few lines:
as §1

The subject of a further experiment is Pseudomonas aeruginosa. Description: Antibacterial activity against Pseudomonas aeruginosa by broth microdilution method. The format is functional. The gist of the method:
(§2)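 Broth microdilution MICs per CLSI against clinical and ATCC isolates; stocks in distilled water, diluted with water or Mueller-Hinton broth, drug weights corrected for salt forms. Twofold series from 256 to 0.125 μg/ml or 25.6 to 0.0125 μg/ml. Inoculum 5 × 10^5 CFU/ml (final) by direct colony suspension. β-Lactamase inhibitors, when combined with a β-lactam, held constant at 4 μg/ml.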

The subject of the next experiment is Enterobacter cloacae. The experiment is described as follows: Antibacterial activity against Enterobacter cloacae by broth microdilution method. Type of experiment: functional. In a few lines:
as §2

A further experiment has as its system Escherichia coli. The experiment is described as follows: Antibacterial activity against Escherichia coli by broth microdilution method. Type of experiment: functional. In a few lines:
as §2
On the technique in general: Dilution methods test growth across graded concentrations, often in twofold steps.

Another experiment concerns Klebsiella sp. The experiment is described as follows: Antibacterial activity against Klebsiella sp. by broth microdilution method. The format is functional. The gist of the method:
as §2

A further experiment relates to Moraxella catarrhalis. The experiment is described as follows: Antibacterial activity against Moraxella catarrhalis by broth microdilution method. The format is functional. In a few lines:
as §2

Experiment [4] relates to Staphylococcus aureus. The experiment is described as follows: Antibacterial activity against methicillin-resistant Staphylococcus aureus by broth microdilution method. The format is functional. In a few lines:
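CLSI broth microdilution MIC against clinical isolates. In β-lactam combinations the inhibitor was held constant at 4 μg/ml. Inoculum was prepared by direct colony suspension, final 5 × 10^5 CFU/ml.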

The next experiment relates to Enterococcus sp. Description: Antibacterial activity against Enterococcus sp. by broth microdilution method. The format is functional. In a few lines: as §2
The test system of another experiment is Citrobacter freundii. The experiment is described as follows: Antibacterial activity against Citrobacter freundii by broth microdilution method. The format is functional. The gist of the method:
as §2

Experiment [5] deals with Staphylococcus aureus. The experiment is described as follows: Antibacterial activity against methicillin-susceptible Staphylococcus aureus by broth microdilution method. The format is functional. In a few lines:
as §2

As for `C[C@]1(Cn2ccnn2)[C@H](C(=O)O)N2C(=O)C[C@H]2S1(=O)=O` [TAZOBACTAM], the IC50 came out at 14 nM in experiment [1] and 1760 nM in [2].
For `CC1(C)[C@H](C(=O)O)N2C(=O)C[C@H]2S1(=O)=O` [SULBACTAM], the IC50 in [3] worked out at 3960 nM; in experiment [1] it was 1060 nM; in [2], 11900 nM.
Consider `C/C=C1/C(=O)N2C(C(=O)O)=C3[C@@H](OC)CCC[C@@H]3[C@H]12`, for which the minimum inhibitory concentration (MIC) against Pseudomonas aeruginosa was greater than 25.6 µg/mL; in the experiment with Enterobacter cloacae, greater than 25.6 µg/mL; in the experiment with Escherichia coli, greater than 25.6 µg/mL; in the experiment with Klebsiella sp. it was 6.4 µg/mL (≈ 24.3 µM); with Enterococcus sp., greater than 25.6 µg/mL; against Citrobacter freundii it was greater than 25.6 µg/mL. In the experiment on Staphylococcus aureus [5], this compound came in with an MIC of 0.8 µg/mL (≈ 3.04 µM). The MIC50 with Enterobacter cloacae was greater than 25.6 µg/mL; against Escherichia coli, greater than 25.6 µg/mL; with Klebsiella sp. it was greater than 25.6 µg/mL; in the experiment on Moraxella catarrhalis, 0.8 µg/mL (≈ 3.04 µM); in the experiment on Staphylococcus aureus [4], greater than 256 µg/mL. Moreover, the MIC90 with Enterobacter cloacae was greater than 25.6 µg/mL; in the experiment on Escherichia coli, greater than 25.6 µg/mL; in the experiment on Klebsiella sp., greater than 25.6 µg/mL; against Moraxella catarrhalis, 0.8 µg/mL (≈ 3.04 µM); against Staphylococcus aureus [4], greater than 256 µg/mL. Moreover, the IC50 in experiment [3] stood at 151 nM; in experiment [1], 55 nM; in experiment [2], 62 nM.
With `O=C(O)[C@H]1/C(=C/CO)O[C@@H]2CC(=O)N21` [CLAVULANIC ACID], the 50% inhibitory concentration (IC50) in [3] turned out to be 28 nM; in experiment [1], 30 nM; in experiment [2], 136000 nM.
